Data set [1] can be described thus: Oral bioavailability in C57BL/6J mouse at 20 to 30 mg/kg, iv measured upto 24 hrs by LC-MS/MS analysis. The format is ADME, organism-based. Particulars: in vivo, dose 20-30 mg/kg.
Data set [2] concerns the target T1, NAD-dependent protein deacylase sirtuin-6 (Homo sapiens, UniProt Q8N6T7). As to the kind of experiment: Activation of his6-tagged SIRT6 (unknown origin) assessed as fold activation using H3K9Ac peptide substrate incubated for 30 mins. To be noted: filed as activator.
The test system of data set [3] is SARS-CoV-2. In words: Antiviral activity against SARS-CoV-2 infected in human A549-ACE2 cells assessed as viral growth inhibition. The format is functional, organism-based. Particulars: Severe acute respiratory syndrome coronavirus 2, A549-ACE2.
Data set [4] can be described thus: Cytotoxicity against human A549-ACE2 cells assessed as inhibition of cell growth measured for 48 hrs. It counts as functional.
Data set [5] addresses T1, NAD-dependent protein deacylase sirtuin-6. As to the kind of experiment: Activation of recombinant SIRT6 (unknown origin) deacetylase activity using fluoro peptide as substrate by microplate reader analysis.
For data set [6], the target named is T2, NAD-dependent protein deacetylase sirtuin-1 (Homo sapiens) (UniProt Q96EB6).
T2 sequence (whole entry): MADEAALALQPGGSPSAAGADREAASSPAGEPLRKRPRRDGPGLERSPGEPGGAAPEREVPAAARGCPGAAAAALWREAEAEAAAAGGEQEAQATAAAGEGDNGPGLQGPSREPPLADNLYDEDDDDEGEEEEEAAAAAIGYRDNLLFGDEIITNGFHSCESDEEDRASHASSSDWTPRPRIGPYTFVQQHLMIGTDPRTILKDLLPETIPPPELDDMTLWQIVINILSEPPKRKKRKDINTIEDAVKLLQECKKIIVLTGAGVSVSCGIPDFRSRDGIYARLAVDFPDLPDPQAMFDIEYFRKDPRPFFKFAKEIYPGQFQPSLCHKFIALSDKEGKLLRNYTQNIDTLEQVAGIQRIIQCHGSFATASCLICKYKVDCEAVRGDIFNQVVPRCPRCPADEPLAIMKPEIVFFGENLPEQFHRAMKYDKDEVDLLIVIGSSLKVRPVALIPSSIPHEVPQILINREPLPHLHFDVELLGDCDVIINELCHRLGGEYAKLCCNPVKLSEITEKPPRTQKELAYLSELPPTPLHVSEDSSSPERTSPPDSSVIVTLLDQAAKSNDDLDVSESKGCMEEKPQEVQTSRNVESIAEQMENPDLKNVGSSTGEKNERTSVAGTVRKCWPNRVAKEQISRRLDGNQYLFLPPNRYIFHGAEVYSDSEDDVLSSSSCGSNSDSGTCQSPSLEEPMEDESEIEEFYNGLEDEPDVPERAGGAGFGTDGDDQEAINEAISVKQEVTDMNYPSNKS
As to the kind of experiment: Activation of human SIRT1 (unknown origin) deacetylation activity using fluorogenic substrate measured upto 120 mins by microplate reader analysis. An outline of the steps:
(§1)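 Recombinant Sirt1 or Sirt2 was assayed with a kit fluoro-substrate peptide (0.1 mM stock), NAD+ (8 mM stock) and developer in a 25 µL reaction at room temperature. Fluorescence was read over 125 min, at Ex/Em 350/450 nm for Sirt1 and 490/530 nm for Sirt2.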

The target of data set [7] is T3, NAD-dependent protein deacetylase sirtuin-2 (Homo sapiens) (UniProt Q8IXJ6).
T3 sequence (whole entry): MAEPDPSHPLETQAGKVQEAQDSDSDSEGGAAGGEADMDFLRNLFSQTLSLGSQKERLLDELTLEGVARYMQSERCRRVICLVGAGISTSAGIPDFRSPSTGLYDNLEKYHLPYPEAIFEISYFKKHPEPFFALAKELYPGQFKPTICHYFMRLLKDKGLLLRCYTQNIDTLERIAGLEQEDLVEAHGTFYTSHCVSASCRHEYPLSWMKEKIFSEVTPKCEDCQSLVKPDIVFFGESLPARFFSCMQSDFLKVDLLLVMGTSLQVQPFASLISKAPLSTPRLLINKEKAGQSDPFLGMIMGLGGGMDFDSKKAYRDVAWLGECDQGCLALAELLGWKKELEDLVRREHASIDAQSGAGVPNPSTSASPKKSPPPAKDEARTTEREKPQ
As to the kind of experiment: Activation of human SIRT2 (unknown origin) deacetylation activity using fluorogenic substrate measured upto 120 mins by microplate reader analysis. An outline of the steps: as §1

In data set [8] the target is NAD-dependent protein deacylase sirtuin-5, mitochondrial (Homo sapiens) (UniProt Q9NXA8). As to the kind of experiment: Activation of human SIRT5 (unknown origin) desuccinylation activity using fluorogenic substrate measured upto 120 mins by microplate reader analysis.
NAD-dependent protein deacylase sirtuin-5, mitochondrial (Homo sapiens), sequence (Q9NXA8 37-310 limits assumed): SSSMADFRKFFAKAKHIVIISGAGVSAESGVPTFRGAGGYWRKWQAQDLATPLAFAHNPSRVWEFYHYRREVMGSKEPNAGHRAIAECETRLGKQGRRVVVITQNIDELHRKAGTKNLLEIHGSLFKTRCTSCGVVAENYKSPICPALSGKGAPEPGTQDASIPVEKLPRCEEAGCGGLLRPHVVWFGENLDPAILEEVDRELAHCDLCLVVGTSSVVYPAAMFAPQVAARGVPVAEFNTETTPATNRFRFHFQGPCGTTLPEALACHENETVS
The target of data set [9] is T1, NAD-dependent protein deacylase sirtuin-6. In words: Activation of SIRT6 (unknown origin) deacetylase activity assessed as fold activation. Particulars: filed as activator. The procedure, abridged:
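Recombinant Sirt6 was run in a fluorometric activity kit (FDL-type deacetylation) with a fluoro-substrate peptide (0.1 mM stock), NAD+ (8 mM stock) and developer in a 25 µL reaction at room temperature. Compounds were tested at 100 and 30 µM. Fluorescence was read at Ex/Em 490/530 nm over 125 min. Fold activation is given as mean ± SD from at least two independent experiments.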

Data set [10] shares this target. In words: Activation of SIRT6 (unknown origin) deacetylase activity assessed as fold increase in maximal activation. Particulars: filed as activator.

As usually defined, the bioavailability is the share of a dose that reaches the circulation, judged against a reference dose that is usually intravenous. Broadly, the EC50 is the concentration giving half of the maximal effect. One may read the CC50 as the concentration at which the toxic effect on the cells reaches its halfway point.

The source made the active and inactive calls. The rule behind the calls is not given here. Where only a bound is given, the exact number is not on record here.

T1 sequence (Q8N6T7 whole entry): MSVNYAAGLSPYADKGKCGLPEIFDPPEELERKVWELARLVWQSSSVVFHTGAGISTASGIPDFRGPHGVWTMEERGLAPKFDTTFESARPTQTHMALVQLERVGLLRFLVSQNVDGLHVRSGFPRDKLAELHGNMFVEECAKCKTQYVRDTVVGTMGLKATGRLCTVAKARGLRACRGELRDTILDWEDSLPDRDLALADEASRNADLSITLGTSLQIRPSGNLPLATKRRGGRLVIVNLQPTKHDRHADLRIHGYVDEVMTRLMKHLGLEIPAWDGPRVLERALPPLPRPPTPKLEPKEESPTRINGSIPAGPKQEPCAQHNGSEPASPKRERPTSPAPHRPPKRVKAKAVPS

As to `Cc1cc(F)c(Br)cc1NS(=O)(=O)c1ccc(NS(=O)(=O)c2cc(Cl)cc(Cl)c2)cc1CN1CCOC[C@H]1C`, the bioavailability in [1] stood at 93%.
For the molecule `CCCCCCCC/C=C\CCCCCCCC(=O)NCCO`, the fold change (FC) in data set [2] is 2.1.
In the case of `CN(C)CCN1CCN(c2ncccc2C2Nc3ccccc3-n3cccc32)CC1` (stereo not drawn), the EC50 in [3] came to 9.3 µM; in data set [5] it was 48.8 µM. For the same molecule, in [4], the CC50 is over 50 µM. Moreover, the result in data set [6], in [7] and in data set [8] was inactive. The outcome in data set [6] (filed as activator) was Active.
`O=C(O)c1ccc2c(c1)C(=O)N(c1ccc(N(C(=O)c3c(Cl)cc(Cl)cc3Cl)C(=O)c3c(Cl)cc(Cl)cc3Cl)c(Cl)c1)C2=O`: the fold change (FC) in data set [9] was determined as 4.
With `c1cncc(C2Nc3ccccc3-n3cccc32)c1` (stereo not drawn), the EC50 in data set [3] was determined as 50 µM. Moreover, in data set [4], the CC50 was over 50 µM. Besides, the fold change (FC) in data set [10] stood at 2.

The record behind these values is ChEMBL document CHEMBL5352471, “Design, synthesis, and pharmacological evaluations of pyrrolo[1,2-a]quinoxaline-based derivatives as potent and selective sirt6 activators” (Eur J Med Chem, 2023).
